Calls of active or inactive are those of the source. The calls are words filed in the database; no cut-off is given here.
Columns and labels:
[1] = biological target: T1, Glycogen synthase kinase-3 beta (Homo sapiens, UniProt P49841); assay: Inhibition of GSK3-beta in human SH-Sy5Y cells assessed as reduction of amyloid beta (25-35)-induced Tau hyperphosphorylation at Ser396 at 10 uM treated 1 hr before amyloid beta (25-35) challenge measured after 6 hrs by Western blotting; type: cell-based
Procedure, shortened: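 SH-SY5Y cells from ATCC kept in 1:1 DMEM:Ham's F12 with 10% FBS and penicillin/streptomycin under 5% CO2. Grown to about 80% confluence and serum-starved 12 h. Inhibitor added for 1 h, then amyloid beta 25–35 for 6 h. Lysed in SDS loading buffer and run on 10% SDS-PAGE. Western blot on PVDF with rabbit anti-Tau pS396 and ECL detection.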
Target sequence in this assay (P49841 whole entry, looked up): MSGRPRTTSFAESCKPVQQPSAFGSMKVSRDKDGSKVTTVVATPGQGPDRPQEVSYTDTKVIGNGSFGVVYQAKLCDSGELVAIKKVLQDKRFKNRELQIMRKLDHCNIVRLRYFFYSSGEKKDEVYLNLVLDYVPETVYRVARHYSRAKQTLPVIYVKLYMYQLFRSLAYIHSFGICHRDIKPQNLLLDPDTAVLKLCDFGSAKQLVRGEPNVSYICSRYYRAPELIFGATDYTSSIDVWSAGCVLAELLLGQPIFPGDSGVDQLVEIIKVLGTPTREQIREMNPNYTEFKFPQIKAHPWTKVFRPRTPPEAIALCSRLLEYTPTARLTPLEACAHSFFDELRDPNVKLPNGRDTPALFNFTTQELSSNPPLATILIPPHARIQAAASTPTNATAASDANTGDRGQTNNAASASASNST

[2] = biological target: T1, Glycogen synthase kinase-3 beta; assay: Inhibition of recombinant GST-GSK3beta expressed in Escherichia coli BL21 (DE3)
Target sequence in this assay (P49841 whole entry): as the sequence (P49841 whole entry, looked up) above

[3] = biological target: Mitogen-activated protein kinase 3 (Homo sapiens, UniProt P27361); assay: Inhibition of recombinant ERK1 expressed in Escherichia coli
Chain of Mitogen-activated protein kinase 3 (P27361 whole entry): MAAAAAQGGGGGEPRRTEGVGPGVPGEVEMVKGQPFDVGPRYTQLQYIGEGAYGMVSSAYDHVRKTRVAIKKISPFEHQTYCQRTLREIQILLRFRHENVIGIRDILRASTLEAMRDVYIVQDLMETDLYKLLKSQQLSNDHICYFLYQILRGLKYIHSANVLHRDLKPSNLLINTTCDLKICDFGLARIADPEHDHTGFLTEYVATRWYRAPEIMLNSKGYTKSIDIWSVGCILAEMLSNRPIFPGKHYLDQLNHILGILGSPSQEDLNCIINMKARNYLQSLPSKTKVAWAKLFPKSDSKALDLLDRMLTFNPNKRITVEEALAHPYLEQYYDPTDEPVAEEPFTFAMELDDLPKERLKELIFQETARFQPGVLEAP

[4] = biological target: T2, Aurora kinase A (Homo sapiens, UniProt O14965); assay: Inhibition of recombinant Aurora A expressed in Escherichia coli
T2 sequence (O14965 whole entry): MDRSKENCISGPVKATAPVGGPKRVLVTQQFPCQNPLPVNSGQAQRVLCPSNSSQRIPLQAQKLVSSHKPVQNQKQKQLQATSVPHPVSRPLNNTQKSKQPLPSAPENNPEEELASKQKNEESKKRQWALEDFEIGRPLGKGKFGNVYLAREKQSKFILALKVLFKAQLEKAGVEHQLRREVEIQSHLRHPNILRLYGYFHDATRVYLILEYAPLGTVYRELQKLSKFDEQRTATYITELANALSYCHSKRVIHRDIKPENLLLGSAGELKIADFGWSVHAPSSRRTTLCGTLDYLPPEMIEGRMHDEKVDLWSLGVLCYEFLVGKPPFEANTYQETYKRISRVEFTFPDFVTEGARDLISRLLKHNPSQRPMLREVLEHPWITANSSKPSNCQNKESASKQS

[5] = biological target: T3, Protein kinase C epsilon type (Homo sapiens, UniProt Q02156); assay: Inhibition of recombinant PKCE expressed in Bac-to Bac baculovirus system
T3 sequence (Q02156 whole entry): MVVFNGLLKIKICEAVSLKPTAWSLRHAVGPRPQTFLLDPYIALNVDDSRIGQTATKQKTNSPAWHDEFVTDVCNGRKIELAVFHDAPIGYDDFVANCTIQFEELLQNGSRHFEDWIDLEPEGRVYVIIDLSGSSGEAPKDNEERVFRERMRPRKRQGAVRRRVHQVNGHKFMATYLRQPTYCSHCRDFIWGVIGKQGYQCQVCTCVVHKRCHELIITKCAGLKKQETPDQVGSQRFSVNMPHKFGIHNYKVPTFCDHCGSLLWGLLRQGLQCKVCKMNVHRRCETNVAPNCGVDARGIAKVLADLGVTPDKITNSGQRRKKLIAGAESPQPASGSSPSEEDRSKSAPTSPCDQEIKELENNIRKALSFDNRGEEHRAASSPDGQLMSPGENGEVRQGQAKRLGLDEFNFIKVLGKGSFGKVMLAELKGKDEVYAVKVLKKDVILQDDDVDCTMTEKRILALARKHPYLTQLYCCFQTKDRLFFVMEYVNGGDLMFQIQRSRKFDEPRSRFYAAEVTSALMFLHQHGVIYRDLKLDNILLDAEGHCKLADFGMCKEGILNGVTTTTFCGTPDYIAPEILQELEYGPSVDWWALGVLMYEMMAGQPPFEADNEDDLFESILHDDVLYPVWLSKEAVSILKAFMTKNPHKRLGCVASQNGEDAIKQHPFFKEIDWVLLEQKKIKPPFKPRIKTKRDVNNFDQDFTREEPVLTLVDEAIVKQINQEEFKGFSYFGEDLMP

[6] = biological target: Dual specificity mitogen-activated protein kinase kinase 1 (Homo sapiens, UniProt Q02750); assay: Inhibition of recombinant MEK1 expressed in Escherichia coli
Chain of Dual specificity mitogen-activated protein kinase kinase 1 (Q02750 whole entry): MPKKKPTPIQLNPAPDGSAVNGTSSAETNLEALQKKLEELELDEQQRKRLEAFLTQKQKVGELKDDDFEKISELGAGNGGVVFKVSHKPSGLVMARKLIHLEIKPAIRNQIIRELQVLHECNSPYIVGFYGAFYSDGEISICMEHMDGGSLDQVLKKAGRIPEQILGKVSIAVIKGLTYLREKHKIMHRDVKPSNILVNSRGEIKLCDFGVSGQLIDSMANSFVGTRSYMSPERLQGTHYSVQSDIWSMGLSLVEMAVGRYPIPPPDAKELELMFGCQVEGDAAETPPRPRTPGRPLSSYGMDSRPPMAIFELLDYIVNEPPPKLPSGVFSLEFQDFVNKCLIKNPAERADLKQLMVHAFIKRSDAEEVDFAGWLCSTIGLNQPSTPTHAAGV

[7] = biological target: T4, Inhibitor of nuclear factor kappa-B kinase subunit beta (Homo sapiens, UniProt O14920); assay: Inhibition of recombinant IKK2 expressed in Bac-to Bac baculovirus system
T4 sequence (O14920 whole entry): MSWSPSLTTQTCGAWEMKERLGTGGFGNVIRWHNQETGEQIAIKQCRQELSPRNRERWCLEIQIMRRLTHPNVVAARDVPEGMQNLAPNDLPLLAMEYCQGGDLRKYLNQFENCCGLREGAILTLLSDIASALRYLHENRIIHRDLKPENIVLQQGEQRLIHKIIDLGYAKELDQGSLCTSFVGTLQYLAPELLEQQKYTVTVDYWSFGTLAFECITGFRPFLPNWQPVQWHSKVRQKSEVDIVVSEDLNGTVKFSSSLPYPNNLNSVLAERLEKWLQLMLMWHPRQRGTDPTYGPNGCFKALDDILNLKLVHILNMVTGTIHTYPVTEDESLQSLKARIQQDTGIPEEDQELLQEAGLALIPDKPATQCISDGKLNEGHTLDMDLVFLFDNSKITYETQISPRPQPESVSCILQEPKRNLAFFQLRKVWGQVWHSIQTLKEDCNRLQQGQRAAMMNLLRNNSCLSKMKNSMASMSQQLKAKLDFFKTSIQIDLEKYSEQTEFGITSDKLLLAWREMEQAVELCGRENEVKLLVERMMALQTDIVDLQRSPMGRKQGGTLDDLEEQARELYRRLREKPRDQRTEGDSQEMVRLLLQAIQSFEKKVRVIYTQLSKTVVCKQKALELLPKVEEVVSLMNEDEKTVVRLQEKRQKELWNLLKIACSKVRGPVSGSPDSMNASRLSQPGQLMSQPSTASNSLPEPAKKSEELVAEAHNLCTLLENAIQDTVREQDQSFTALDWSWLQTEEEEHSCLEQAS

SMILES: COc1ccc2c(c1)c(C1=C(n3ccc4ncccc43)C(=O)NC1=O)cn2CCCn1ccnc1
- Activity [1]: inactive
- IC50 [2]: 0.48 µM

SMILES: O=C1NC(=O)C(n2ccc3ncccc32)=C1c1cn(CCn2ccnc2)c2ccccc12
- IC50 [3]: > 40 µM
- IC50 [4]: > 40 µM
- Activity [1]: inactive
- IC50 [5]: > 40 µM
- IC50 [2]: 0.26 µM
- IC50 [6]: > 40 µM
- IC50 [7]: > 40 µM

SMILES: O=C1NC(=O)C(n2ccc3ncccc32)=C1c1cn(CCCn2ccnc2)c2ccccc12
- IC50 [2]: 0.55 µM

SMILES: CN(C)CCCn1cc(C2=C(n3ccc4ncccc43)C(=O)NC2=O)c2ccc(Br)cc21
- IC50 [2]: 2.26 µM

SMILES: COc1ccc2c(c1)c(C1=C(n3ccc4ncccc43)C(=O)NC1=O)cn2CCCN(C)C
- IC50 [2]: 22.5 µM

SMILES: O=C1NC(=O)C(n2ccc3ncccc32)=C1c1cn(CCCn2ccnc2)c2ccc(Br)cc12
- IC50 [3]: > 40 µM
- IC50 [4]: > 40 µM
- Activity [1]: Active
- IC50 [5]: > 40 µM
- IC50 [2]: 0.14 µM
- IC50 [6]: > 40 µM
- IC50 [7]: > 40 µM

SMILES: O=C1NC(=O)C(n2ccc3ncccc32)=C1c1cn(CCCN2CCOCC2)c2ccccc12
- IC50 [2]: 1.79 µM

SMILES: O=C1NC(=O)C(n2ccc3ncccc32)=C1c1c[nH]c2ccccc12
- IC50 [2]: 30.6 µM

SMILES: CN(C)CCCn1cc(C2=C(n3ccc4ncccc43)C(=O)NC2=O)c2ccc(F)cc21
- IC50 [2]: 12.4 µM

SMILES: Cn1cc(C2=C(c3cn(CCN4CCOCC4)c4ccccc34)C(=O)NC2=O)c2ncccc21
- IC50 [2]: 0.9 µM

SMILES: O=C1NC(=O)C(n2ccc3ncccc32)=C1c1cn(CCCn2ccnc2)c2cc(F)ccc12
- IC50 [2]: 0.31 µM

SMILES: Cn1cc(C2=C(c3cn(CCCN4CCOCC4)c4ccccc34)C(=O)NC2=O)c2ncccc21
- IC50 [3]: > 40 µM
- IC50 [4]: > 40 µM
- Activity [1]: Active
- IC50 [5]: > 40 µM
- IC50 [2]: 0.76 µM
- IC50 [6]: > 40 µM
- IC50 [7]: > 40 µM

SMILES: O=C1NC(=O)C(n2ccc3ncccc32)=C1c1cn(CCCN2CCCCC2)c2ccccc12
- IC50 [2]: 12.4 µM

SMILES: CN(C)CCCn1cc(C2=C(n3ccc4ncccc43)C(=O)NC2=O)c2ccccc21
- IC50 [2]: 13.6 µM

SMILES: O=C1NC(=O)C(n2ccc3ncccc32)=C1c1cn(CCCn2ccnc2)c2cc(Br)ccc12
- Activity [1]: inactive
- IC50 [2]: 0.95 µM

SMILES: O=C1C(c2cn(CCCn3ccnc3)c3ccccc23)=C(n2ccc3ncccc32)C(=O)N1c1ccccc1
- IC50 [2]: > 73.3 µM

SMILES: Cn1cc(C2=C(c3cn(CCCn4ccnc4)c4ccccc34)C(=O)NC2=O)c2ncccc21
- IC50 [2]: 0.66 µM

SMILES: Cn1cc(C2=C(c3cn(CCCO)c4ccccc34)C(=O)NC2=O)c2ncccc21
- IC50 [2]: 1.14 µM

SMILES: O=C1NC(=O)C(n2ccc3ncccc32)=C1c1cn(CCCCn2ccnc2)c2ccccc12
- Activity [1]: inactive
- IC50 [2]: 0.85 µM
